This is an account of results in the array DNA melting data of Ke et al. (doi:10.1101/2024.01.08.574731).

Data set [1] in a line: folding enthalpy; higher = less favourable; fluorescence melt of hairpins on a sequencing array, two-state fit. The settings on record: sodium 0.088 M. Put shortly:
(§1)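 Two-state fits, bootstrapped, provided melting temperature and folding enthalpy from Cy3 fluorescence normalised to pre-quench Cy3 and to control constructs. Library hairpins with annealed Cy3 and quencher oligos were imaged on a sequenced MiSeq flow cell in 50 mM Na-HEPES pH 8.0, 25 mM NaCl, at 2.5 °C intervals up to 60 °C. Four replicates were combined with inverse-variance weighting. A 9.35 °C upward shift was applied to fitted temperatures to match UV melts.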

Data set [2] is described as follows: melting temperature; fluorescence melt of hairpins on a sequencing array, two-state fit, raised by 9.35 °C to match UV melts. The note with it: sodium 0.088 M. In a few lines:
as §1

With GCGTTCGAAAGAAACCGC ((((((....)))..))), in data set [1], the folding enthalpy is -25.2 kcal/mol. The Tm in data set [2] is 36.9 °C.

GCGTTCGAAAGAATGCGC ((((((....)))..))): the folding enthalpy in data set [1] is -28.8 kcal/mol. In addition, the Tm in data set [2] was 57.3 °C.

In the case of GCGTTGAACGC ((((...)))), the folding enthalpy in data set [1] is -18.2 kcal/mol. Also, the Tm in data set [2] is 54.1 °C.

Turning to GCGTTGAGACGC ((((....)))), the folding enthalpy in data set [1] was -29.7 kcal/mol. In addition, the Tm in data set [2] came to 56.6 °C.

Consider GCGTTGCAACGC ((((....)))), for which the folding enthalpy in data set [1] was -33.5 kcal/mol. For the same sequence, the Tm in data set [2] was found to be 59 °C.

Take GCGTTGCGAAAGCAGAGC ((..(((....)))..)): the folding enthalpy in data set [1] is -35.8 kcal/mol. For the same sequence, the Tm in data set [2] worked out at 63.4 °C.

Take GCGTTGCGAAAGCCAGGC ((.(.((....)).).)): the folding enthalpy in data set [1] was -16.9 kcal/mol. For the same sequence, in data set [2], the Tm worked out at 40.3 °C.

On to GCGTTGCGAAAGCCGCGC (((..((....))..))), for which the folding enthalpy in data set [1] was -21.9 kcal/mol. Also, the Tm in data set [2] stood at 63.3 °C.

With GCGTTGCGAAAGCGCCGC (((..((....))..))), the folding enthalpy in data set [1] is -14.8 kcal/mol. Moreover, the Tm in data set [2] was 58.4 °C.

Turning to GCGTTGCGAAAGCTAAGC ((.(.((....)).).)), the folding enthalpy in data set [1] is -26.9 kcal/mol. Moreover, in data set [2], the Tm came out at 59.2 °C.

Take GCGTTGCGAAAGCTATGC ((.(.((....)).).)): the folding enthalpy in data set [1] was -23.7 kcal/mol. For the same sequence, in data set [2], the Tm was 48.6 °C.

Regarding GCGTTGCGAAAGCTGCGC (((..((....))..))), the folding enthalpy in data set [1] was -36.3 kcal/mol. Further, in data set [2], the Tm was determined as 65.1 °C.

On to GCGTTGGGAAACCAGTGC ((..(((....)))..)), for which the folding enthalpy in data set [1] was -24.1 kcal/mol. Also, in data set [2], the Tm was found to be 36.5 °C.

On to GCGTTGGGAAACCGATGC ((.(.((....)).).)), for which, in data set [1], the folding enthalpy was -25.9 kcal/mol. For the same sequence, the Tm in data set [2] stood at 44 °C.

Turning to GCGTTGGGAAACTAACGC (((((.(....).))))), the folding enthalpy in data set [1] is -47.8 kcal/mol. Further, in data set [2], the Tm stood at 55.5 °C.

Turning to GCGTTTACACGC ((((....)))), the folding enthalpy in data set [1] was -23.2 kcal/mol. In addition, the Tm in data set [2] is 54.3 °C.

With GCGTTTAGACGC ((((....)))), the folding enthalpy in data set [1] is -27.3 kcal/mol. Moreover, the Tm in data set [2] came to 54 °C.

Take GCGTTTGAACGC ((((....)))): the folding enthalpy in data set [1] was -20.3 kcal/mol. Besides, the Tm in data set [2] turned out to be 56.7 °C.

For the sequence GCGTTTGCACGC ((((....)))), the folding enthalpy in data set [1] was -19.1 kcal/mol. The Tm in data set [2] stood at 54.3 °C.

For GCGTTTGGAAACAAACAC (.(((((....))))).), the folding enthalpy in data set [1] is -12.8 kcal/mol. For the same sequence, the Tm in data set [2] stood at 40.6 °C.

Take GCGTTTGGAAACAAGTGC ((..(((....)))..)): in data set [1], the folding enthalpy is -15.8 kcal/mol. For the same sequence, the Tm in data set [2] worked out at 31.4 °C.

On to GCGTTTTACGC ((((...)))), for which the folding enthalpy in data set [1] is -23 kcal/mol. The Tm in data set [2] came out at 60.6 °C.

Turning to GCGTTTTGACGC ((((....)))), in data set [1], the folding enthalpy is -25.2 kcal/mol. Also, the Tm in data set [2] is 55.2 °C.

Regarding GCTAAACCGAAAGGTAGC (((..(((....)))))), the folding enthalpy in data set [1] is -26.1 kcal/mol. The Tm in data set [2] turned out to be 44.5 °C.

In the case of GCTAAAGAAATTTAGC ((((((....)))))), the folding enthalpy in data set [1] was -28.8 kcal/mol. Besides, the Tm in data set [2] worked out at 41.7 °C.

As to GCTAACCGAAAGGTAGC (((.(((....)))))), the folding enthalpy in data set [1] was -31.9 kcal/mol. Moreover, the Tm in data set [2] was found to be 55.3 °C.

On to GCTAACGAAAGTTGCAGC ((((((....)))..))), for which the folding enthalpy in data set [1] was -15.5 kcal/mol. The Tm in data set [2] was 39 °C.

In the case of GCTAACGGAAACGTCAGC (((.(((....))).))), the folding enthalpy in data set [1] was -26.6 kcal/mol. Further, in data set [2], the Tm is 42.1 °C.

GCTAAGCGAAAGCCTGGC ((.(.((....)).).)): the folding enthalpy in data set [1] is -17.9 kcal/mol. For the same sequence, in data set [2], the Tm came out at 35.5 °C.

Regarding GCTAAGCGAAAGCGTCGC ((.(.((....)).).)), in data set [1], the folding enthalpy is -14 kcal/mol. In addition, the Tm in data set [2] is 45.8 °C.

As to GCTAAGCGAAAGCTAGC (((.(((....)))))), the folding enthalpy in data set [1] is -31.8 kcal/mol. The Tm in data set [2] is 56.1 °C.

In the case of GCTAAGCGAAAGCTCAGC (((.(((....))).))), in data set [1], the folding enthalpy is -31.6 kcal/mol. For the same sequence, the Tm in data set [2] came to 48 °C.

In the case of GCTAAGCGAAAGCTGTGC ((..(((....)))..)), the folding enthalpy in data set [1] was -18.1 kcal/mol. For the same sequence, the Tm in data set [2] is 48.6 °C.

Take GCTAAGCGAAAGCTTGGC ((.((((....)))).)): in data set [1], the folding enthalpy was -34.3 kcal/mol. The Tm in data set [2] worked out at 62.9 °C.

GCTAAGGGAAACCCTAGC ((((.((....)).)))): the folding enthalpy in data set [1] was -32.5 kcal/mol. Further, the Tm in data set [2] worked out at 42.7 °C.

Turning to GCTAAGGGAAACCTCAGC (((.(((....))).))), the folding enthalpy in data set [1] was -27.4 kcal/mol. In addition, in data set [2], the Tm came to 34.2 °C.

Take GCTAAGGGAAACTTTGGC ((.((.(....).)).)): in data set [1], the folding enthalpy was -10.8 kcal/mol. For the same sequence, the Tm in data set [2] worked out at 27.9 °C.

GCTAATGCGAAAGCAAGC (((..(((....)))))): in data set [1], the folding enthalpy was -16.4 kcal/mol. Besides, the Tm in data set [2] was determined as 36.1 °C.

Take GCTAATGGAAACATCAGC (((.(((....))).))): the folding enthalpy in data set [1] was -22.2 kcal/mol. Besides, in data set [2], the Tm came to 32.5 °C.

Regarding GCTAATGGAAACATTAGC (((((((....))))))), the folding enthalpy in data set [1] is -45.4 kcal/mol. Also, the Tm in data set [2] was 56 °C.

With GCTACACGAAAGTGAAGC (((.(((....))).))), in data set [1], the folding enthalpy is -35.3 kcal/mol. Moreover, the Tm in data set [2] came to 54.2 °C.

As for GCTACAGGAAACTGTGGC ((.((((....)))).)), in data set [1], the folding enthalpy was -39 kcal/mol. Besides, in data set [2], the Tm was determined as 51.8 °C.

Take GCTACATCGAAAGATAGC (((..(((....)))))): in data set [1], the folding enthalpy is -16.7 kcal/mol. Besides, in data set [2], the Tm turned out to be 33.8 °C.

Take GCTACCCGAAAGGGAAGC (((.(((....))).))): the folding enthalpy in data set [1] was -32.5 kcal/mol. Moreover, the Tm in data set [2] amounted to 58.6 °C.

As for GCTACCCGAAAGGGCAGC (((.(((....))).))), the folding enthalpy in data set [1] was -32.9 kcal/mol. Also, in data set [2], the Tm amounted to 57.8 °C.

On to GCTACCGAAAGGTAAAGC ((((((....)))..))), for which the folding enthalpy in data set [1] was -19.8 kcal/mol. In addition, the Tm in data set [2] stood at 46.8 °C.

Consider GCTACCGAAAGGTCAAGC ((((((....)))..))), for which the folding enthalpy in data set [1] was -14.9 kcal/mol. Also, the Tm in data set [2] worked out at 39.1 °C.

On to GCTACCGAAAGGTCAGC ((((((....))).))), for which the folding enthalpy in data set [1] is -21.4 kcal/mol. Moreover, the Tm in data set [2] came out at 48.7 °C.

On to GCTACCGAAAGGTCTAGC ((((((....)))..))), for which, in data set [1], the folding enthalpy is -14.9 kcal/mol. Moreover, the Tm in data set [2] turned out to be 36.6 °C.

Turning to GCTACCGAAAGGTGAAGC ((((((....)))..))), the folding enthalpy in data set [1] was -19 kcal/mol. Further, the Tm in data set [2] is 42 °C.

For GCTACCGAAAGGTGCAGC ((((((....)))..))), the folding enthalpy in data set [1] is -12.6 kcal/mol. Besides, the Tm in data set [2] stood at 43.5 °C.

Turning to GCTACCGAAAGGTTGAGC ((((((....)))..))), the folding enthalpy in data set [1] is -18.2 kcal/mol. Moreover, the Tm in data set [2] was determined as 38.8 °C.

For the sequence GCTACCGGAAACGGCAAC (.(.(((....))).).), in data set [1], the folding enthalpy is -8.04 kcal/mol. The Tm in data set [2] was found to be 18.5 °C.

Turning to GCTACCGGAAACGGTAAC (.(((((....))))).), in data set [1], the folding enthalpy was -12.9 kcal/mol. Moreover, in data set [2], the Tm came out at 37.2 °C.

Turning to GCTACGCGAAAGCATGGC ((.(.((....)).).)), the folding enthalpy in data set [1] is -19.7 kcal/mol. Besides, in data set [2], the Tm worked out at 37 °C.

Consider GCTACGCGAAAGCCTAGC ((((.((....)).)))), for which the folding enthalpy in data set [1] was -23.3 kcal/mol. For the same sequence, in data set [2], the Tm was 45.6 °C.
